Legend:
HCT-116 [1] = assay: Antiproliferative activity against human HCT116 cells expressing wild type p53 after 48 hrs by MTT assay; settings: HCT-116, 48 h
HCT-116 [2] = assay: Antiproliferative activity against p53-deficient human HCT116 cells after 48 hrs by MTT assay; settings: HCT-116, 48 h
A549 = assay: Antiproliferative activity against human A549 cells after 48 hrs by MTT assay; settings: A549, 48 h
MCF7 = assay: Antiproliferative activity against human MCF7 cells after 48 hrs by MTT assay; settings: MCF7, 48 h
HCT-116 [3] = assay: Induction of apoptosis in human HCT116 cells after 48 hrs by propidium iodide staining-based flow cytometry; type: functional, cell-based
Method in brief: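 HCT116 cells seeded at 2×10^5/well, grown 48 h, then exposed to compound for 48 h. Cells fixed overnight in 70% ice-cold ethanol, treated with RNase A (100 µg/ml, 30 min, room temperature), stained with propidium iodide (50 µg/mL final). Analysed by flow cytometry.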

HCT-116 [4] = assay: […] in human HCT116 cells assessed as accumulation at G1 phase at 50 uM after 48 hrs by propidium iodide staining-based flow cytometry (reference value: 62.5%); type: functional
Method in brief: (§1)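 HCT116 (wild-type p53) seeded at 2×10^5 cells/well, cultured 48 h, then treated with compound for 48 h. Washed in cold PBS, fixed overnight in 70% ice-cold ethanol, RNase A (100 µg/ml) 30 min at room temperature, stained with propidium iodide (50 µg/mL final). Cell cycle distribution by flow cytometry.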

HCT-116 [5] = assay: […] in human HCT116 cells assessed as accumulation at S phase at 50 uM after 48 hrs by propidium iodide staining-based flow cytometry (reference value: 24.8%); type: functional; method in brief: as §1
Mus musculus [6] = assay: Toxicity in BALB/c mouse allografted with mouse CT26 cells assessed as body weight at 50 mg/kg, ip qd administered for 10 days (reference value: 19.45 gm); type: organism-based; design: dose 50 mg/kg, route intraperitoneal; settings: in vivo, 240 h
CT26 = assay: Antitumor activity against mouse CT26 cells allografted in ip dosed BALB/c mouse assessed as tumor growth inhibition administered qd for 10 days; type: functional, organism-based
Method in brief: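 CT26 cell suspension implanted s.c. in right axilla of BALB/c mice; randomised 10/group. Dosing i.p. once daily for 10 days, starting 24 h after implantation; vehicle and blank control groups. Mice sacrificed 24 h after last dose, tumours excised and weighed; inhibition = (A–B)/A×100%, A and B mean tumour weights of control and treated groups.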

HCT-116 [7] = assay: Induction of p21 expression in human HCT116 cells after 48 hrs by Western blotting analysis; type: functional, cell-based
Method in brief: (§2)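 p53 wild-type HCT116 cells exposed to a range of concentrations for 48 h, lysed in Tris/NaCl/Triton X-100 buffer with protease inhibitors. Protein assayed by Bio-Rad method, separated by SDS-PAGE, transferred to PVDF, blocked in 5% non-fat milk. Primary antibody 2 h at room temperature, peroxidase secondary, ECL detection; beta-actin as loading control.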

HCT-116 [8] = assay: Induction of p53 expression in human HCT116 cells after 48 hrs by Western blotting analysis; type: functional, cell-based; method in brief: as §2
HCT-116 [9] = assay: Induction of MDM2 expression in human HCT116 cells after 48 hrs by Western blotting analysis; type: functional, cell-based; method in brief: as §2
Mus musculus [10] = assay: Toxicity in BALB/c mouse assessed as death at 500 mg/kg, ip up to 8 days; type: organism-based; design: dose 500 mg/kg, route intraperitoneal; settings: in vivo, 192 h
Method in brief: (§3)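 BALB/c mice randomised into two groups of 10; single intraperitoneal dose of 500 or 1000 mg/kg in 10% DMSO. Animals monitored for death and visible signs of toxicity over 8 days.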

Mus musculus [11] = assay: Toxicity in BALB/c mouse assessed as visible side effect at 500 mg/kg, ip up to 8 days; type: organism-based; design: dose 500 mg/kg, route intraperitoneal; settings: in vivo, 192 h; method in brief: as §3
Mus musculus [12] = assay: Toxicity in BALB/c mouse assessed as death at 1000 mg/kg, ip after 24 hrs; type: organism-based; design: dose 1000 mg/kg, route intraperitoneal; settings: in vivo; method in brief: as §3
Mus musculus [13] = assay: Toxicity in BALB/c mouse allografted with mouse CT26 cells assessed as body weight at 100 mg/kg, ip qd administered for 10 days (reference value: 19.45 gm); type: organism-based; design: dose 100 mg/kg, route intraperitoneal; settings: in vivo, 240 h

Compound `COc1ccc(/C=C2/C(=O)Nc3ccc(Cl)cc32)c(-c2ccc(Cl)cc2)c1` has a GI50 (HCT-116 [1]) of 32.2 µM, a GI50 (HCT-116 [2]) of 135 µM and a GI50 (A549) of 86.7 µM. It also gave a GI50 (MCF7) of over 100 µM.

`CCCOc1ccc(/C=C2/C(=O)Nc3ccccc32)c(OCCC)c1` showed a GI50 (HCT-116 [1]) of 14.4 µM, a GI50 (HCT-116 [2]) of 21.3 µM and a GI50 (A549) of 42.4 µM. The GI50 (MCF7) was 54 µM.

`COc1ccc(/C=C2/C(=O)Nc3cc(F)ccc32)c(OC)c1` showed a GI50 (HCT-116 [1]) of 26.9 µM, a GI50 (HCT-116 [2]) of 65.5 µM and a GI50 (A549) of over 100 µM. It also gave a GI50 (MCF7) of 88.4 µM.

For `COc1ccc(/C=C2/C(=O)Nc3ccc(Cl)cc32)c(OC)c1`, the GI50 (HCT-116 [1]) was 49.2 µM, the GI50 (HCT-116 [2]) was 126 µM and the GI50 (A549) was over 100 µM. The GI50 (MCF7) was over 100 µM.

In the case of `COc1ccc(C2=N[C@@H](c3ccc(Cl)cc3)[C@@H](c3ccc(Cl)cc3)N2C(=O)N2CCNC(=O)C2)c(OC(C)C)c1` [NUTLIN-3], the GI50 (HCT-116 [1]) is reported as 32.1 µM, the GI50 (HCT-116 [2]) is reported as 55.7 µM and the GI50 (A549) is reported as 47.6 µM. For the same compound, the GI50 (MCF7) was 48.7 µM, the Activity (HCT-116 [3]) was “Dose-dependent effect” and the Activity (HCT-116 [4]) was 53%. The Activity (HCT-116 [5]) was 8.7%.

`CC(C)Oc1ccc(/C=C2/C(=O)Nc3cc(Cl)ccc32)c(OC(C)C)c1` gave a GI50 (HCT-116 [1]) of 23.4 µM, a GI50 (HCT-116 [2]) of 42 µM and a GI50 (A549) of 30.4 µM. For the same compound, the GI50 (MCF7) was 42.9 µM.

Work on `COc1ccc(/C=C2/C(=O)Nc3cc(F)ccc32)c(-c2ccc(C#N)cc2)c1` yielded a GI50 (HCT-116 [1]) of 17.1 µM, a GI50 (HCT-116 [2]) of 109 µM and a GI50 (A549) of over 100 µM. It also gave a GI50 (MCF7) of over 100 µM.

`COc1cccc(/C=C2/C(=O)Nc3cc(Cl)ccc32)c1-c1ccc(C#N)cc1` gave a GI50 (HCT-116 [1]) of 48.3 µM, a GI50 (HCT-116 [2]) of 110 µM and a GI50 (A549) of 81.6 µM. The GI50 (MCF7) was over 100 µM.

For `CC(C)Oc1ccc(/C=C2/C(=O)Nc3ccc(Cl)cc32)c(OC(C)C)c1`, the GI50 (HCT-116 [1]) was 29.7 µM, the GI50 (HCT-116 [2]) was 37.7 µM and the GI50 (A549) was 42.6 µM. The GI50 (MCF7) was 55.7 µM.

For `COc1ccc(/C=C2/C(=O)Nc3ccc(F)cc32)c(-c2ccc(Cl)cc2)c1`, the GI50 (HCT-116 [1]) was 15.3 µM, the GI50 (HCT-116 [2]) was 27.3 µM and the GI50 (A549) was 58.8 µM. The GI50 (MCF7) was over 100 µM.

In the case of `CCCOc1ccc(/C=C2/C(=O)Nc3ccc(Cl)cc32)c(OCCC)c1`, the GI50 (HCT-116 [1]) is reported as 21 µM, the GI50 (HCT-116 [2]) is reported as 26.1 µM and the GI50 (A549) is reported as 30.2 µM. It also gave a GI50 (MCF7) of 58.4 µM.

With `COc1ccc(/C=C2/C(=O)Nc3ccccc32)c(OC)c1` the Activity (Mus musculus [6]) was 18.95 g, the TGI (CT26) was “Dose-dependent effect” and the GI50 (HCT-116 [1]) was 13.4 µM. The GI50 (HCT-116 [2]) was 28.1 µM, the GI50 (A549) was 52.5 µM and the GI50 (MCF7) was 54.1 µM. The Activity (HCT-116 [7]) was “Dose-dependent effect”, the Activity (HCT-116 [8]) was “Dose-dependent effect” and the Activity (HCT-116 [9]) was “Dose-dependent effect”. For the same compound, the Activity (HCT-116 [3]) was “Dose-dependent effect”, the Activity (Mus musculus [10]) was “Non-toxic” and the Activity (Mus musculus [11]) was “Non-toxic”. For the same compound, the Activity (Mus musculus [12]) was “Toxic” and the Activity (Mus musculus [13]) was 18.91 g.

`COc1ccc(/C=C2/C(=O)Nc3ccc(Cl)cc32)c(-c2ccc(C#N)cc2)c1` gave a GI50 (HCT-116 [1]) of 27.1 µM, a GI50 (HCT-116 [2]) of 124 µM and a GI50 (A549) of over 100 µM. For the same compound, the GI50 (MCF7) was over 100 µM.

For `COc1ccc(/C=C2/C(=O)Nc3ccc(Cl)cc32)c(Br)c1`, the GI50 (HCT-116 [1]) was 53.4 µM, the GI50 (HCT-116 [2]) was 115 µM and the GI50 (A549) was over 100 µM. It also gave a GI50 (MCF7) of over 100 µM.
